According to ChEMBL document CHEMBL1148855, “Synthesis and antibacterial activity of 4,5,6,7-tetrahydro-thieno[3,2-c]pyridine quinolones” (2007):
In brackets after ≈: the same amount, converted by molar mass.

Columns and labels:
Assay type in all cases: functional
[1] = test system: Staphylococcus aureus; assay: Antibacterial activity against Staphylococcus aureus ATCC 33591 by micro-broth dilution method
In short: (§1)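 MIC taken as the lowest concentration giving 90% inhibition of bacterial growth. Determined by microbroth dilution following National Committee (NCCLS) guidance, with each value determined in triplicate.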

[2] = test system: Klebsiella pneumoniae; assay: Antibacterial activity against Klebsiella pneumoniae ATCC 10031 by micro-broth dilution method; in short: as §1
[3] = test system: Staphylococcus aureus; assay: Antibacterial activity against Staphylococcus aureus ATCC 29213 by micro-broth dilution method; in short: as §1
[4] = test system: Streptococcus pneumoniae; assay: Antibacterial activity against penicillin-resistant Streptococcus pneumoniae ATCC 700904 by micro-broth dilution method
In short: (§2)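 Microbroth dilution run per National Committee guidelines; MIC taken as the concentration giving 90% inhibition of bacterial growth. Tested within a broader panel of susceptible and resistant Gram-positive strains. Reported values come from triplicate determinations.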

[5] = test system: Staphylococcus aureus; assay: Antibacterial activity against methicillin-resistant Staphylococcus aureus ATCC 700699 by micro-broth dilution method; in short: as §2
[6] = test system: Staphylococcus aureus; assay: Antibacterial activity against Staphylococcus aureus ATCC 25923 by micro-broth dilution method; in short: as §1
[7] = test system: Escherichia coli; assay: Antibacterial activity against Escherichia coli ATCC 25922 by micro-broth dilution method; in short: as §1
[8] = test system: Enterococcus faecalis; assay: Antibacterial activity against vancomycin-resistant Enterococcus faecalis ATCC 700802 by micro-broth dilution method; in short: as §2
[9] = test system: Enterococcus faecium; assay: Antibacterial activity against vancomycin-resistant Enterococcus faecium ATCC 700221 by microbroth dilution method; in short: as §2
[10] = test system: Staphylococcus epidermidis; assay: Antibacterial activity against Staphylococcus epidermidis ATCC 12228 by micro-broth dilution method; in short: as §1
[11] = test system: Pseudomonas aeruginosa; assay: Antibacterial activity against Pseudomonas aeruginosa ATCC 27853 by micro-broth dilution method; in short: as §1
[12] = test system: Staphylococcus aureus; assay: Antibacterial activity against linezolid-resistant Staphylococcus aureus NRS 119 by microbroth dilution method; in short: as §2
[13] = test system: Staphylococcus aureus; assay: Antibacterial activity against Staphylococcus aureus ATCC 33592 by micro-broth dilution method; in short: as §1
[14] = test system: Bacillus subtilis; assay: Antibacterial activity against Bacillus subtilis ATCC 6633 by micro-broth dilution method; in short: as §1
[15] = test system: Enterococcus faecalis; assay: Antibacterial activity against Enterococcus faecalis ATCC 14506 by microbroth dilution method; in short: as §1
[16] = test system: Enterococcus faecalis; assay: Antibacterial activity against Enterococcus faecalis ATCC 29212 by micro-broth dilution method; in short: as §1

Compound	MIC [1] [µg/mL]	MIC [2] [µg/mL]	MIC [3] [µg/mL]	MIC [4] [µg/mL]	MIC [5] [µg/mL]	MIC [6] [µg/mL]	MIC [7] [µg/mL]	MIC [8] [µg/mL]	MIC [9] [µg/mL]	MIC [10] [µg/mL]	MIC [11] [µg/mL]	MIC [12] [µg/mL]	MIC [13] [µg/mL]	MIC [14] [µg/mL]	MIC [15] [µg/mL]	MIC [16] [µg/mL]
O=C(O)c1cn(C2CC2)c2cc(N3CCc4sccc4C3)c(F)cc2c1=O	4 (≈ 10.4 µM)	≤ 0.12	4 (≈ 10.4 µM)	0.25 (≈ 0.65 µM)	> 16	1 (≈ 2.6 µM)	0.25 (≈ 0.65 µM)	4 (≈ 10.4 µM)	> 16	8 (≈ 20.8 µM)	> 16	> 16	1 (≈ 2.6 µM)	≤ 0.12	16 (≈ 41.6 µM)	–
O=C(O)c1cn(C2CC2)c2c(F)c(N3CCc4sccc4C3)c(F)c(F)c2c1=O	4 (≈ 9.51 µM)	8 (≈ 19 µM)	4 (≈ 9.51 µM)	2 (≈ 4.76 µM)	> 16	2 (≈ 4.76 µM)	0.5 (≈ 1.19 µM)	16 (≈ 38.1 µM)	> 16	2 (≈ 4.76 µM)	> 16	> 16	2 (≈ 4.76 µM)	0.25 (≈ 0.595 µM)	> 16	> 16
C[C@@H]1CN(c2c(F)c(N)c3c(=O)c(C(=O)O)cn(C4CC4)c3c2F)C[C@H](C)N1 [SPARFLOXACIN]	16 (≈ 40.8 µM)	≤ 0.12	≤ 0.125	≤ 0.125	8 (≈ 20.4 µM)	≤ 0.125	–	1 (≈ 2.55 µM)	16 (≈ 40.8 µM)	0.25 (≈ 0.637 µM)	0.25 (≈ 0.637 µM)	16 (≈ 40.8 µM)	≤ 0.25	≤ 0.12	> 16	–
Nc1c(F)c(N2CCc3sc(Br)cc3C2)c(F)c2c1c(=O)c(C(=O)O)cn2C1CC1	–	> 16	–	–	–	–	> 16	–	–	> 16	> 16	–	–	> 16	–	> 16
COc1c(N2CCc3sccc3C2)c(F)c([N+](=O)[O-])c2c(=O)c(C(=O)O)cn(C3CC3)c12	8 (≈ 17.4 µM)	–	–	–	–	–	16 (≈ 34.8 µM)	–	–	2 (≈ 4.35 µM)	> 16	–	–	0.25 (≈ 0.544 µM)	–	–
COc1c(N2CCc3sc(Br)cc3C2)c(F)cc2c(=O)c(C(=O)O)cn(C3CC3)c12	1 (≈ 2.03 µM)	4 (≈ 8.11 µM)	4 (≈ 8.11 µM)	8 (≈ 16.2 µM)	> 16	2 (≈ 4.05 µM)	2 (≈ 4.05 µM)	> 16	> 16	≤ 0.12	> 16	> 16	2 (≈ 4.05 µM)	≤ 0.12	> 16	0.5 (≈ 1.01 µM)
COc1c(N2CCc3sc(C(=O)O)cc3C2)c(F)cc2c(=O)c(C(=O)O)cn(C3CC3)c12	2 (≈ 4.36 µM)	2 (≈ 4.36 µM)	2 (≈ 4.36 µM)	1 (≈ 2.18 µM)	> 16	2 (≈ 4.36 µM)	8 (≈ 17.4 µM)	16 (≈ 34.9 µM)	> 16	1 (≈ 2.18 µM)	> 16	> 16	0.5 (≈ 1.09 µM)	0.5 (≈ 1.09 µM)	> 16	8 (≈ 17.4 µM)
COc1c(N2CCNC(C)C2)c(F)cc2c(=O)c(C(=O)O)cn(C3CC3)c12 (stereo unspecified) [GATIFLOXACIN]	0.5 (≈ 1.33 µM)	≤ 0.12	0.25 (≈ 0.666 µM)	≤ 0.125	8 (≈ 21.3 µM)	≤ 0.125	≤ 0.12	0.5 (≈ 1.33 µM)	> 16	0.25 (≈ 0.666 µM)	1 (≈ 2.66 µM)	4 (≈ 10.7 µM)	4 (≈ 10.7 µM)	≤ 0.12	0.5 (≈ 1.33 µM)	0.5 (≈ 1.33 µM)
CC(=O)Nc1c(F)c(N2CCc3sccc3C2)c(F)c2c1c(=O)c(C(=O)O)cn2C1CC1	> 16	> 16	–	–	–	–	> 16	–	–	> 16	> 16	–	–	1 (≈ 2.18 µM)	–	> 16
